Published values collected from several papers.

SMILES | target or system | read-out | technique | tested at | notes | endpoint | value
COc1cc(C=CC(=O)CC(c2ccc([N+](=O)[O-])cc2)n2ccnc2)ccc1O (stereo not drawn) |  | DPPH scavenging |  | 50 µg/mL |  | inhibition | 61.4%
Cc1cccc(N(O)N=Nc2ccc(S(=O)(=O)Nc3cc(C)on3)cc2)c1 |  | DPPH scavenging | absorbance | 180 µg/mL |  | inhibition | 34.7%
CNC(=O)c1cc(Oc2ccc(NC(=O)Nc3ccc(Cl)c(C(F)(F)F)c3)cc2)ccn1 | Salmonella | microbial growth |  |  | clinical isolate | MIC | > 100 µM
O=C1O[C@H]([C@@H](O)CO)C(O)=C1O |  | DPPH scavenging | absorbance | 80 µM |  | inhibition | 53.7%
COc1cc(C=CC(=O)CC(c2ccc(N(C)C)cc2)n2ccnc2)ccc1O (stereo not drawn) |  | DPPH scavenging |  | 12.5 µg/mL |  | inhibition | 42.7%
C[C@@H](O)[C@H]1C(=O)N2C(C(=O)O)=C(S[C@@H]3CN[C@H](C(=O)N(C)C)C3)[C@H](C)[C@H]12 | Serratia fonticola | microbial growth | broth dilution |  | clinical isolate | MIC | 32 µg/mL
COc1cc(-c2ccc(-c3ccc(C(=N)N)nc3)s2)cc(OC)c1OC | NCI/ADR-RES | cell growth or viability | SRB |  |  | GI50 | 5.2 µM
O=S(=O)(Nc1nccs1)c1ccc(N=NN(O)c2ccccc2)cc1 |  | DPPH scavenging | absorbance | 20 µg/mL |  | inhibition | 24.1%
COc1cc(C=Cc2cc(-c3ccccc3)nc(O)n2)ccc1O |  | DPPH scavenging |  | 12.5 µg/mL |  | inhibition | 38.3%
CCCN(O)N=Nc1ccc(S(=O)(=O)Nc2cc(C)on2)cc1 |  | DPPH scavenging | absorbance | 300 µg/mL |  | inhibition | 27.6%
Oc1ccc(Br)cc1C=NCCN1CCOCC1 |  | DPPH scavenging | absorbance | 120 µM |  | inhibition | 28.6%
O=C1O[C@H]([C@@H](O)CO)C(O)=C1O |  | DPPH scavenging |  | 100 µg/mL |  | inhibition | 81.3%
